Experimental data as given in ChEMBL document CHEMBL1158557, “In vitro TRPV1 activity of piperine derived amides” (Bioorg Med Chem, 2010).
Activity calls are given as the source filed them. The rule behind the calls is not given here.

Key:
[1] = target: T1, Transient receptor potential cation channel subfamily V member 1 (Homo sapiens, UniProt Q8NER1); test: Antagonist activity at human TRPV1 expressed in tetracycline-stimulated HEK293 cells assessed as inhibition of capsaicin-induced intracellular calcium levels by fluorimetric assay; format: functional, cell-based
[2] = target: T1, Transient receptor potential cation channel subfamily V member 1; test: Antagonist activity at human TRPV1 expressed in tetracycline-stimulated HEK293 cells assessed as inhibition of capsaicin-induced intracellular calcium levels by fluorimetric assay relative to control; format: functional, cell-based
[3] = target: T1, Transient receptor potential cation channel subfamily V member 1; test: Agonist activity at human TRPV1 expressed in tetracycline-stimulated HEK293 cells assessed as increase in intracellular calcium levels by fluorimetric assay; format: functional, cell-based
[4] = target: T1, Transient receptor potential cation channel subfamily V member 1; test: Agonist activity at human TRPV1 expressed in tetracycline-stimulated HEK293 cells assessed as increase in intracellular calcium levels by fluorimetric assay relative to control; format: functional, cell-based
Outline: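 Tetracycline induction (0.1 µg/mL, 16–24 h) of HEK T-REx hTRPV1 cells, then Fluo-4/AM loading (1 µM, with probenecid 2 mM, 1 h, 37 °C) and a 30 min rest in HEPES buffer pH 7.4. Screening at 100 µM, then full concentration–response for compounds above 50%. Ex 488/em 520 nm, 22–24 °C, triplicate wells.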

[5] = target: T1, Transient receptor potential cation channel subfamily V member 1; test: Agonist activity at human TRPV1 expressed in HEK293 cells assessed as increase in intracellular calcium levels by fluorimetric assay without tetracycline-stimulation; format: functional, cell-based
Outline: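 Non-induced HEK T-REx hTRPV1 cells (no tetracycline) loaded with Fluo-4/AM 1 µM plus probenecid 2 mM for 1 h at 37 °C, then equilibrated 30 min in HEPES buffer pH 7.4. Compounds at 100 µM (10 µM where solubility poor), DMSO ≤0.1%. Fluorescence read at 488/520 nm, 22–24 °C, triplicate wells. Response given as % of 1 µM ionomycin; n = 4–6.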

[6] = target: T1, Transient receptor potential cation channel subfamily V member 1; test: Displacement of [3H]resiniferatoxin from human TRPV1

T1 sequence (Q8NER1 whole entry): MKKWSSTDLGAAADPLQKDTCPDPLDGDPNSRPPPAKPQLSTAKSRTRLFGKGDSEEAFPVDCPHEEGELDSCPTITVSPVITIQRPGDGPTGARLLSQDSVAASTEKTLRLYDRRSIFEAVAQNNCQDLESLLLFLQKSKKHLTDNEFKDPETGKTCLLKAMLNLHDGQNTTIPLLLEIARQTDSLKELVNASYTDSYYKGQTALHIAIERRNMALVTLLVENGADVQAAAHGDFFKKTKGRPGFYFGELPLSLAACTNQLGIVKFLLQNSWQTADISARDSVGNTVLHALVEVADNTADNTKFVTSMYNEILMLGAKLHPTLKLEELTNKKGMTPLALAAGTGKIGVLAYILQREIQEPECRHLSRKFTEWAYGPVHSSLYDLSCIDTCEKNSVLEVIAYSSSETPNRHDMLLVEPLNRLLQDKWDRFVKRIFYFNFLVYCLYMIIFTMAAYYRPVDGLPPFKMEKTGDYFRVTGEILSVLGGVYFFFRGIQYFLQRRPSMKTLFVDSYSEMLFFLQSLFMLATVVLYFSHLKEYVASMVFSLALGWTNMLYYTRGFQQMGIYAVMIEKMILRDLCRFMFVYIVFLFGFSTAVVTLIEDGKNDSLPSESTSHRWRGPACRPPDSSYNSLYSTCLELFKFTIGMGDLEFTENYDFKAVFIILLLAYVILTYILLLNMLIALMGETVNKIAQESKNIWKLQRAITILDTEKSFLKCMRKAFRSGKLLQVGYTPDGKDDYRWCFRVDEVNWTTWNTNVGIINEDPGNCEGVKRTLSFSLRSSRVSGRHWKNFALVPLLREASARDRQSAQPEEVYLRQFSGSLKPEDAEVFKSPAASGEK

| SMILES | EC50 [1] [nM] | Emax [2] [%] | EC50 [3] [nM] | Emax [4] [%] | Activity [5] | Activity [6] |
| --- | --- | --- | --- | --- | --- | --- |
| O=C(/C=C/C=C/c1ccc2c(c1)OCO2)Nc1ccc(Cl)cc1 | 10 | 94 | – | – | – | – |
| COc1cc(/C=C/C(=O)N2CCCCC2)ccc1O | 2 | 93 | – | – | – | – |
| COc1cc(/C=C/C(=O)N2CCSCC2)ccc1O | 2.51 | 93 | – | – | – | – |
| COc1cc(/C=C/C(=O)NCC(C)C)ccc1O | 6.31 | 94 | – | – | – | – |
| COc1cc(/C=C/C(=O)N2CCOCC2)ccc1O | 2.51 | 92 | – | – | – | – |
| O=C(/C=C/C=C/c1ccc2c(c1)OCO2)N1CCOCC1 | – | – | 2510 | 93 | inactive | – |
| COc1cc(CNC(=O)CCCC/C=C/C(C)C)ccc1O | – | – | – | 97 | – | – |
| Oc1cc2c(cc1O)CN(C(=S)NCCc1ccc(Cl)cc1)CCC2 [CAPSAZEPINE] | 2510 | 92 | – | – | – | – |
| O=C(/C=C/c1ccc2c(c1)OCO2)N1CCCCC1 [ILEPCIMIDE] | – | – | 20000 | 66 | inactive | – |
| O=C(/C=C/CCc1ccc2c(c1)OCO2)N1CCCCC1 [PIPERANINE] | – | – | 3980 | 88 | inactive | – |
| O=C(/C=C/C=C/c1ccc2c(c1)OCO2)N1CCCCC1 [PIPERINE] | – | – | 3160 | 91 | inactive | inactive |
| CC(C)CNC(=O)/C=C/C=C/c1ccc2c(c1)OCO2 [PIPERLONGUMININE] | 6.31 | 94 | – | – | – | – |
| O=C(CCCCc1ccc2c(c1)OCO2)N1CCCCC1 [TETRAHYDROPIPERINE] | – | – | 6310 | 90 | inactive | – |
